In ChEMBL document CHEMBL1145785, “Design, synthesis, and structure-activity relationships of alkylcarbamic acid aryl esters, a new class of fatty acid amide hydrolase inhibitors” (J Med Chem, 2003):

What was measured:
[1] = biological target: T1, Fatty-acid amide hydrolase 1 (Rattus norvegicus, UniProt P97612); assay: Fatty acid amide hydrolase inhibitory activity in rat brain membrane using [3H]anandamide as a substrate; format: cell membranes
T1 sequence (P97612 whole entry): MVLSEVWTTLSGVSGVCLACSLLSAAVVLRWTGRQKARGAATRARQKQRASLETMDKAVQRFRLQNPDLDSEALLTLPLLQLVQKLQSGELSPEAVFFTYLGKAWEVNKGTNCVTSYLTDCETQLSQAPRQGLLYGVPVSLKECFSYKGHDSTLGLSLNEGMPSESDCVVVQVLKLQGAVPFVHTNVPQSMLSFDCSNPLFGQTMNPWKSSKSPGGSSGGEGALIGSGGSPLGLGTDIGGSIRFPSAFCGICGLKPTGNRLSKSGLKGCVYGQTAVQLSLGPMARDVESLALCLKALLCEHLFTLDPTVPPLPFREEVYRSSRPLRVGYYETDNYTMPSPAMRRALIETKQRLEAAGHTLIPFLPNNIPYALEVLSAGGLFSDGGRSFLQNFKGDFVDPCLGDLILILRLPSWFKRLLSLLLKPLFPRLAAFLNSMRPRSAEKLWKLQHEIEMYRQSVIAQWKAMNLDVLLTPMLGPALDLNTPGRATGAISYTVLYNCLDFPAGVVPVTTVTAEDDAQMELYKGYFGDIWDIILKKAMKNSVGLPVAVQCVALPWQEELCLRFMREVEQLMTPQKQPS
In short: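 Membrane fractions prepared from rat brain homogenates. FAAH activity measured as hydrolysis of [3H]anandamide, radiolabelled on the ethanolamine (60 Ci/mmol), used as substrate. IC50 taken as the half-maximal concentration for inhibition of hydrolysis.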

[2] = biological target: T1, Fatty-acid amide hydrolase 1; assay: Inhibition of [3H]anandamide binding to fatty acid amide hydrolase of rat brain membrane
In short: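 Membrane fractions prepared from rat brain homogenates; FAAH activity measured as hydrolysis of anandamide[ethanolamine-3H] (60 Ci/mmol) as substrate. Value reported as half-maximal inhibitory concentration (IC50) of FAAH activity.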

IC50 [1] [µM]	Compound	IC50 [2] [µM]
–	CCCCNC(=O)Oc1ccc2cc(Br)ccc2c1	0.759
> 30	CCNC(=O)Oc1ccc(C)cc1	–
11.5	CCCCNC(=O)Oc1ccc(F)cc1	11.5
–	Cc1ccc(OC(=O)NC2CCCCC2)cc1	5.37
–	O=C(NC1CCCCC1)Oc1cccc(-c2ccccc2)c1	0.0631
> 30	S=C(NC1CCCCC1)Oc1ccc2ccccc2c1	–
> 30	S=C(NC1CCCCC1)Sc1ccc2ccccc2c1	–
–	O=C(NC1CCCCC1)Oc1ccc(-c2ccccc2)cc1	2.29
> 30	O=C(Cc1ccc2ccccc2c1)NC1CCCCC1	–
3.76	CCCCCCOC(=O)NC1CCCCC1	–
–	O=C(NC1CCCCC1)Oc1ccc(/C=C/c2ccccc2)cc1	3.31
–	O=C(NC1CCCCC1)Oc1ccc2ccccc2c1	0.324
0.808	Cc1cccc(OC(=O)NC2CCCCC2)c1	0.813
3.78	O=C(NC1CCCCC1)Oc1ccccc1	3.8
> 30	O=C(Nc1cccc(-c2ccccc2)c1)OC1CCCCC1	–
> 30	O=C(NC1CCCCC1)OCCCCCc1ccccc1	–
> 30	O=C(Nc1ccc2ccccc2c1)NC1CCCCC1	–
15.6	O=C(NC1CCCCC1)Sc1ccc2ccccc2c1	–
3.53	CCc1ccc2cc(OC(=O)NC3CCCCC3)ccc2c1	3.55
> 30	S=C(Nc1ccc2ccccc2c1)NC1CCCCC1	–

Compound	IC50 [1] [µM]	IC50 [2] [µM]
O=C(NC1CCCCC1)Oc1ccc(/C=C\c2ccccc2)cc1	0.266	0.263
O=C(NC1CCCCC1)Oc1ccc2cccc(Br)c2c1	0.174	0.174
CCCCCc1cccc(OC(=O)NC2CCCCC2)c1	0.188	0.186
CCCCNC(=O)Oc1ccc(OCc2ccccc2)cc1	0.39	0.389
CNC(=O)Oc1ccc2ccccc2c1	18.3	–
CNC(=O)Oc1cccc2ccccc12 [CARBARIL]	> 30	–
